Measured values reported in the M2OR odorant receptor database.

Assays:
Details in all cases: stereoisomer not certain
UniProt A2ATE5 = molecular target: T1, UniProt A2ATE5
T1 sequence (whole entry): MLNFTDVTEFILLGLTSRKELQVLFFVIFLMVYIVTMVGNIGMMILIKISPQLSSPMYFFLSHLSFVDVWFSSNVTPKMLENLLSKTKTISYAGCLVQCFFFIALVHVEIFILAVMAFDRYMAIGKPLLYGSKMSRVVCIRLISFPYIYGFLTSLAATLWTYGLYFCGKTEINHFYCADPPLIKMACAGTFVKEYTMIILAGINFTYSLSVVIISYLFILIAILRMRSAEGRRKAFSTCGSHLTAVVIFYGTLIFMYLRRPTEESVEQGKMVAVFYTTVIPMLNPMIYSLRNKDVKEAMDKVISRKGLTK
In short: (§1)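 Each entry records the cell line, G-protein, co-transfected protein and tags used. Methods varied with the source, often transient luciferase assays in mammalian cell lines. A receptor–molecule pair is called responsive (active) if the original authors judged its signal statistically different from baseline and non-responsive (inactive) otherwise.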

UniProt A2AVB0 = molecular target: T2, UniProt A2AVB0
T2 sequence (whole entry): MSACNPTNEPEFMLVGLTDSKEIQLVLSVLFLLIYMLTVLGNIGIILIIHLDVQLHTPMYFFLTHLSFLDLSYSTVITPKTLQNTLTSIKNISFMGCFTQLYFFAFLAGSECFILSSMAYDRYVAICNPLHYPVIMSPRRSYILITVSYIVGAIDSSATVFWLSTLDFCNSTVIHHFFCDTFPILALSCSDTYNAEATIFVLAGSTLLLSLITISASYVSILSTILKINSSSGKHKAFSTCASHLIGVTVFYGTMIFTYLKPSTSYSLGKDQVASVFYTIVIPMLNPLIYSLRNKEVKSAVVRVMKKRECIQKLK
In short: as §1

UniProt A2AVB5 = molecular target: T3, UniProt A2AVB5
T3 sequence (whole entry): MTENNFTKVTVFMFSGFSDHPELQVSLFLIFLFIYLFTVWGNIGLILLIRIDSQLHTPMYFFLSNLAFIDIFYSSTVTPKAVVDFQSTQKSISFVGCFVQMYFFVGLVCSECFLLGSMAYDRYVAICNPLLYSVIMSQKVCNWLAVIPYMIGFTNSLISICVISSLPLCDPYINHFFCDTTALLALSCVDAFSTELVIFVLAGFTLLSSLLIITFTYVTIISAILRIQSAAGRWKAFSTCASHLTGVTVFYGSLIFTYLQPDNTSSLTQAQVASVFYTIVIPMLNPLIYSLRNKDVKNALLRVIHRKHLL
In short: as §1

UniProt B2RVX8 = molecular target: T4, UniProt B2RVX8
T4 sequence (whole entry): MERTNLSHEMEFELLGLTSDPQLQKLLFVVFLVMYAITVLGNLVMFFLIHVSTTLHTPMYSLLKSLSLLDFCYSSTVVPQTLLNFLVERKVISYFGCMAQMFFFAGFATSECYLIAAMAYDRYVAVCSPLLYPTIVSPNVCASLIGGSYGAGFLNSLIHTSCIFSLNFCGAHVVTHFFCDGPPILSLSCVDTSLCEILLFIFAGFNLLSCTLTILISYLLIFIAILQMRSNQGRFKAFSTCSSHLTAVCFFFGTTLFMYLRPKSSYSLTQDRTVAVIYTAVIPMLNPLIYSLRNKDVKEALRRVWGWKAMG
In short: as §1

UniProt E9PVX1 = molecular target: T5, UniProt E9PVX1
T5 sequence (whole entry): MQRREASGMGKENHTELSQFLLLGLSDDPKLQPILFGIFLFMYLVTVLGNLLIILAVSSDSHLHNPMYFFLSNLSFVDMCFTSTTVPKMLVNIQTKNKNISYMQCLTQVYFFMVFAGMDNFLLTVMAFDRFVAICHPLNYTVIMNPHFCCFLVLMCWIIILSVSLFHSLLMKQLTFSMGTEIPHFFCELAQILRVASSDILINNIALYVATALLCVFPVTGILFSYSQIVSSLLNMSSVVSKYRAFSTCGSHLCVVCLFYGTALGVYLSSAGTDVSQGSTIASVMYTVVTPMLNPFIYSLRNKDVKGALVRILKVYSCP
In short: as §1

UniProt E9PZ66 = molecular target: T6, UniProt E9PZ66
T6 sequence (whole entry): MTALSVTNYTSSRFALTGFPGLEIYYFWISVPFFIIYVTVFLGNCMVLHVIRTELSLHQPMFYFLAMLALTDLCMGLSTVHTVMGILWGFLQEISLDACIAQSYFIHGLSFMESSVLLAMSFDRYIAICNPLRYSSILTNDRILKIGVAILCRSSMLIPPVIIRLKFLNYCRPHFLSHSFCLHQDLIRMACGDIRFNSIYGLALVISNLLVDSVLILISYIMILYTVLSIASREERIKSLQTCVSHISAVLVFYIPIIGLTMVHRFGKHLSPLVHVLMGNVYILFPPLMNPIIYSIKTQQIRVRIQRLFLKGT
In short: as §1

UniProt E9Q4X7 = molecular target: T7, UniProt E9Q4X7
T7 sequence (whole entry): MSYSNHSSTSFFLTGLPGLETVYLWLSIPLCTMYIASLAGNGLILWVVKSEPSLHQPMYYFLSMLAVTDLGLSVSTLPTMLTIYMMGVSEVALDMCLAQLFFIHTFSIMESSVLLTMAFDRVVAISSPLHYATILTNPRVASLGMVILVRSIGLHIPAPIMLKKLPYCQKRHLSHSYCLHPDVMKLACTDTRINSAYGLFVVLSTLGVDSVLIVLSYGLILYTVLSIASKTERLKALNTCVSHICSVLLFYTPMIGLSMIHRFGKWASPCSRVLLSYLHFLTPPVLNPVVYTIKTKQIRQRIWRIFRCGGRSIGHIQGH
In short: as §1

UniProt E9Q546 = molecular target: T8, UniProt E9Q546
T8 sequence (whole entry): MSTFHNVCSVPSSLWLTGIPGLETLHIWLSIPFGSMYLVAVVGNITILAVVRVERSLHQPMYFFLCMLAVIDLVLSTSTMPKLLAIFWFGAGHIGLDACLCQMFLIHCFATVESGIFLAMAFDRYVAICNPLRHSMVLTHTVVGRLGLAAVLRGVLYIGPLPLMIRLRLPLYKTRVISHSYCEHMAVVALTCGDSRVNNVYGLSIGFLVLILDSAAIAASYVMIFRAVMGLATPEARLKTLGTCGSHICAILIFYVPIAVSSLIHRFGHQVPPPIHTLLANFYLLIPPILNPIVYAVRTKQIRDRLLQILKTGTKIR
In short: as §1

UniProt E9Q6Z7 = molecular target: T9, UniProt E9Q6Z7
T9 sequence (whole entry): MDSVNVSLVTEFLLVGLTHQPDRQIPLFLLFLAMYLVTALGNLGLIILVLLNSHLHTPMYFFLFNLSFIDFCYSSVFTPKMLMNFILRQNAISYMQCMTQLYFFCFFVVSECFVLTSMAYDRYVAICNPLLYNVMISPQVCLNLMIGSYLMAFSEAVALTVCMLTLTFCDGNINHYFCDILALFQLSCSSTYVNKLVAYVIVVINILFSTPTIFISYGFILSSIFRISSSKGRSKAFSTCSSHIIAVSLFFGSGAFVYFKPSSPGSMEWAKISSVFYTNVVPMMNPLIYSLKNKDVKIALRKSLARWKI
In short: as §1

UniProt K7N609 = molecular target: T10, UniProt K7N609
T10 sequence (whole entry): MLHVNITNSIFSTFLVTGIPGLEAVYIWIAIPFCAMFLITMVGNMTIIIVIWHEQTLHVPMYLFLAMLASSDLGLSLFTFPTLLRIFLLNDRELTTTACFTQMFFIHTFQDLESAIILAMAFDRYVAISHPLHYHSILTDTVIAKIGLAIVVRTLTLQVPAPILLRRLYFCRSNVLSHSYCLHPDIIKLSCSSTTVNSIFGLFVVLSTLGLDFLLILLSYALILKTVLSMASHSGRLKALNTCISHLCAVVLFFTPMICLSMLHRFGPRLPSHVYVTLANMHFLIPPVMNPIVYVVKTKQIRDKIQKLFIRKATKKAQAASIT
In short: as §1

UniProt E9PX47 = molecular target: T11, UniProt E9PX47
T11 sequence (whole entry): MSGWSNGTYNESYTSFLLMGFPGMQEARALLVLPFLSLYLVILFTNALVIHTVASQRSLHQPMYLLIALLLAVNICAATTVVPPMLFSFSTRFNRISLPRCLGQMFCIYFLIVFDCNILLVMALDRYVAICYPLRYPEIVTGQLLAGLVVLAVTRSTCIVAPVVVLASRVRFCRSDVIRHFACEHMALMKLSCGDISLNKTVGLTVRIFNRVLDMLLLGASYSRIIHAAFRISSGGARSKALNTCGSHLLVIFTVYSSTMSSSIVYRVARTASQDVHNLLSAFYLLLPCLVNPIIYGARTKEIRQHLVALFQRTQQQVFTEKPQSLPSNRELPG
In short: as §1

Measured: odorant receptor agonist call

CCCCCC1=C(C)CCC1=O
active: UniProt B2RVX8
not listed: UniProt E9PX47
inactive: all other assays above

CCCCCCCCC(=O)O
inactive: all assays above

O=C1Cc2ccccc2O1
not listed: UniProt E9PX47
inactive: all other assays above

CCCCCCC(C)=O
not listed: UniProt E9PX47
inactive: all other assays above

CC12CCC(CC1=O)C2(C)C (stereo unspecified)
not listed: UniProt E9PX47
inactive: all other assays above
